# According to ChEMBL document CHEMBL1129316, “Inhibitors of human immunodeficiency virus type 1 protease containing 2-aminobenzyl-substituted 4-amino-3-hydroxy-5-phenylpentanoic acid: synthesis, activity, and oral bioavailability” (J Med Chem, 1996):
# Legend:
# [1] = Oral Bioavailability was measured as area-under-curve(AUC) value at dose 125 mg/kg; format: ADME, organism-based; conditions: in vivo
# In short: (§1)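 Female Balb/c mice, fasted 24 h before and during the study, water ad libitum. Dosed by oral gavage at 125 mg/kg in a liquid formulation. Heparinized whole blood sampled at various times, methanol-extracted, cleaned on sulfobenzyl SPE, then RP-C18 HPLC with UV at 200 nm against an internal standard. Cmax taken as observed; AUC calculated. Detection limit 0.1 µM.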
# [2] = Oral Bioavailability was measured as Maximal observed concentration (Cmax) value at dose 125 mg/kg; format: ADME, organism-based; parameters: dose 125 mg/kg, route oral; conditions: in vivo; in short: as §1
# [3] = Solubility (phosphate-buffered saline, pH =7.4); format: physicochemical; conditions: read-out: S
# In short: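 About 1 mg of lyophilized amorphous inhibitor in 1 mL PBS (pH 7.4), vortexed 1 min and sonicated 30 min at 37 °C. Filtered, then centrifuged at 100 000 rpm for 30 min. Supernatant run on RP-C18 HPLC (10 mM NH4OAc/CH3CN 50/50, UV 210 nm) and quantified by external standard. Minimum detectable 0.1 µg/mL.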
# [4] = test system: Human immunodeficiency virus 1; assay: Antiviral activity against HIV-1, IIIB, in MT-4 Cells; format: functional, organism-based; conditions: Human immunodeficiency virus 1, MT4
# In short: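 HIV-1 strain IIIB-induced cytopathic effect in HTLV-I-transformed MT4 cells. Virus adsorbed to cells at 1 × 10⁶ cells/mL, 37 °C, 1 h. Compounds added postadsorption, final 1 × 10⁵ cells/mL. Inoculum set to kill 90% of cells in 5 days. Mock-infected and compound-only controls run. DMSO ≤0.3%, medium with 10% FBS. Viability read by MTT after 5 days. Mean of repeat determinations.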
# [5] = target: Human immunodeficiency virus type 1 protease (Human immunodeficiency virus 1, UniProt Q72874); assay: Binding affinity against HIV-1 protease
# In short: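 Recombinant HIV-1 PR expressed in E. coli JM105 and purified to homogeneity. Enzyme incubated at 37 °C in 0.1 M MES, 0.37 M NaCl, 4 mM EDTA, pH 6.25, with 280 µM chromogenic nonapeptide substrate (pNph). Initial rates taken from the absorbance decrease at 298 nm. IC50 fitted, then Ki = (IC50 − Et/2)/(1 + S/Km). Mean of two determinations; DMSO ≤5%.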
# [6] = Oral Bioavailability was measured as area-under-curve(AUC) value at dose 125 mg/kg; b = No compound detectable in blood above the detection limit of 0.1 uM; format: ADME, organism-based; conditions: in vivo; in short: as §1
# [7] = Oral Bioavailability was measured as Maximal observed concentration (Cmax) value at dose 125 mg/kg; b = No compound detectable in blood above the detection limit of 0.1 uM; format: ADME, organism-based; parameters: dose 125 mg/kg, route oral; conditions: in vivo; in short: as §1
# MT4 [8] = assay: Antiviral Activity against HIV-1, IIIB, in MT-4 Cells; d indicates no activity at 10 uM; format: functional, cell-based, Homo sapiens
# In short: (§2)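 MT4 cells infected with HIV-1 IIIB; virus adsorbed at 1 × 10⁶ cells/mL, 37 °C, 1 h, then plated at 1 × 10⁵ cells/mL with compound added postadsorption. Inoculum set to kill 90% of cells in 5 days. Incubated 5 days; viability of infected and mock-infected cells by MTT, read spectrophotometrically. Medium with 10% FBS; DMSO ≤0.3%. Values given as mean ± SD, n in parentheses.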
# MT4 [9] = assay: Antiviral Activity against HIV-1, IIIB, in MT-4 Cells; d indicates no activity at 3 uM; format: functional, cell-based, Homo sapiens; in short: as §2
SMILES,AUC [1] [µM·h],Cmax [2] [nM],solubility [3] [µM],IC50 [4] [nM],Ki [5] [nM],also measured
COc1ccc(CN[C@@H](C(=O)N[C@H]2c3ccccc3C[C@H]2O)[C@H](O)[C@H](Cc2ccccc2)NC(=O)[C@@H](NC(=O)OCc2ccccc2)C(C)(C)C)cc1,82.5,16500,< 1,254,9.5,
COc1ccc(CN[C@@H](C(=O)NC2c3ccccc3C[C@H]2O)[C@H](O)[C@H](Cc2ccccc2)NC(=O)[C@@H](NC(=O)CCc2ccccc2O)C(C)(C)C)cc1 (stereo partly specified),11.8,1800,,160,13,
COc1ccc(CN[C@@H](C(=O)NC2c3ccccc3C[C@H]2O)[C@H](O)[C@H](Cc2ccccc2)NC(=O)[C@@H](NC(=O)CCc2ccc(OC)c(O)c2)C(C)(C)C)cc1 (stereo partly specified),0.2,250,,88,7.7,
CCC(C)C(NC(=O)OCc1ccccc1)C(=O)N[C@@H](Cc1ccccc1)[C@@H](O)[C@@H](NCc1ccc(OC)cc1)C(=O)N[C@@H]1c2ccccc2CC1O (stereo partly specified),,,,1100,8.2,
COc1ccc(CN[C@@H](C(=O)NC2c3ccccc3C[C@H]2O)[C@H](O)[C@H](Cc2ccccc2)NC(=O)[C@@H](NC(=O)/C=C/c2ccc(OC)cc2O)C(C)(C)C)cc1 (stereo partly specified),,,,238,18,
COc1ccc(CN[C@@H](C(=O)N[C@H]2c3ccccc3C[C@H]2O)[C@H](O)[C@H](Cc2ccccc2)NC(=O)[C@@H](NC(=O)Nc2cccc(OC)c2OC)C(C)(C)C)cc1,,,,532,13,
COc1ccc(CN[C@@H](C(=O)N[C@H]2c3ccccc3C[C@H]2O)[C@H](O)[C@H](Cc2ccccc2)NC(=O)[C@@H](NC(=O)CCc2nc3ccccc3[nH]2)C(C)(C)C)cc1,,,12.2,98,9.4,AUC [6]: No compound detectable; Cmax [7]: No compound detectable
CC(=O)NCc1ccc(CN[C@@H](C(=O)N[C@H]2c3ccccc3C[C@H]2O)[C@H](O)[C@H](Cc2ccccc2)NC(=O)OC(C)(C)C)cc1,,,,2600,70,
CC(C)(C)OC(=O)N[C@@H](Cc1ccccc1)[C@@H](O)[C@@H](NCc1ccc(CNC(=O)Nc2ccccc2)cc1)C(=O)N[C@@H]1c2ccccc2C[C@H]1O,,,,,33,IC50 (MT4 [8]): No activity
COc1ccc(CN[C@@H](C(=O)N[C@@H]2c3ccccc3C[C@H]2O)[C@H](O)[C@H](Cc2ccccc2)NC(=O)C(CC(N)=O)NC(=O)OCc2ccccc2)cc1 (stereo partly specified),,,,1400,15,
CC(C)(C)[C@H](NC(=O)OCc1ccccc1)C(=O)N[C@@H](Cc1ccccc1)[C@@H](O)[C@@H](NCc1ccc(OCCO)cc1)C(=O)N[C@H]1c2ccccc2C[C@H]1O,5.9,2600,16.5,155,,
COc1ccc(CN[C@@H](C(=O)N[C@H]2c3ccccc3CC2O)[C@H](O)[C@H](Cc2ccccc2)NC(=O)[C@@H](NC(=O)OCc2ccccc2)C(C)C)cc1 (stereo partly specified),137,12300,2.9,344,8.1,
CCOc1ccc(CN[C@@H](C(=O)N[C@@H]2c3ccccc3C[C@H]2O)[C@H](O)[C@H](Cc2ccccc2)NC(=O)OC(C)(C)C)cc1,,,,,92,IC50 (MT4 [8]): No activity
COc1ccc(CN[C@@H](C(=O)NC(C(=O)NCc2nc3ccccc3[nH]2)c2ccccc2)[C@H](O)[C@H](Cc2ccccc2)NC(=O)OC(C)(C)C)cc1 (stereo partly specified),,,,380,11,
COc1ccc(CN[C@@H](C(=O)N[C@@H]2c3ccccc3C[C@H]2O)[C@H](O)[C@H](Cc2ccccc2)NC(=O)OC(C)(C)C)cc1,,,,,65,IC50 (MT4 [8]): No activity
COc1ccc(CN[C@@H](C(=O)NC2c3ccccc3C[C@H]2O)[C@H](O)[C@H](Cc2ccccc2)NC(=O)[C@@H](NC(=O)CSc2nnn(C)n2)C(C)(C)C)cc1 (stereo partly specified),7.4,2800,78,180,12,
CC(C)(C)OC(=O)N[C@@H](Cc1ccccc1)[C@@H](O)[C@@H](NCc1ccc(CNC(=O)CCc2nc3ccccc3[nH]2)cc1)C(=O)N[C@H]1c2ccccc2C[C@H]1O,,,,4400,41,
COc1ccc(CN[C@@H](C(=O)NC(C(=O)NCc2nc3ccccc3[nH]2)C(C)C)[C@H](O)[C@H](Cc2ccccc2)NC(=O)OC(C)(C)C)cc1 (stereo partly specified),127,9100,9,510,7.7,
CC(C)(C)OC(=O)N[C@@H](Cc1ccccc1)[C@@H](O)[C@@H](NCc1ccc(CNC(=O)OCc2ccccc2)cc1)C(=O)N[C@H]1c2ccccc2C[C@H]1O,,,,,,IC50 (MT4 [8]): No activity
CC(C)(C)OC(=O)N[C@@H](Cc1ccccc1)[C@@H](O)[C@@H](NCc1ccc(CNC(=O)CCc2nc3ccccc3[nH]2)cc1)C(=O)NCc1ccccc1,,,,,,IC50 (MT4 [9]): No activity
COc1ccc(CN[C@@H](C(=O)N[C@@H]2c3ccccc3C[C@H]2O)[C@H](O)[C@H](Cc2ccccc2)NC(=O)C(CC(=O)O)NC(=O)OCc2ccccc2)cc1 (stereo partly specified),,,,,22,IC50 (MT4 [9]): No activity
CC(C)(C)OC(=O)N[C@@H](Cc1ccccc1)[C@@H](O)[C@@H](NCc1ccc(OCCO)cc1)C(=O)N[C@@H]1c2ccccc2C[C@H]1O,,,,4000,80,
COc1ccc(CN[C@@H](C(=O)N[C@H](C(=O)NCc2nc3ccccc3[nH]2)C(C)C)[C@H](O)[C@H](Cc2ccccc2)NC(=O)[C@@H](NC(=O)OCc2ccccc2)C(C)(C)C)cc1,0.6,200,< 1,25,3.4,
COc1ccc(CN[C@@H](C(=O)N[C@@H]2c3ccccc3C[C@H]2O)[C@H](O)[C@H](Cc2ccccc2)NC(=O)[C@@H](NC(=O)OC(C)(C)C)C(C)(C)C)cc1,,,,,210,IC50 (MT4 [9]): No activity
COc1ccc(CN[C@@H](C(=O)NC2c3ccccc3C[C@H]2O)[C@H](O)[C@H](Cc2ccccc2)NC(=O)[C@@H](NC(=O)CSc2nnc(C)s2)C(C)(C)C)cc1 (stereo partly specified),60.3,20000,39,178,8,
CC(C)(C)OC(=O)N[C@@H](Cc1ccccc1)[C@@H](O)[C@@H](NCc1ccc(OCCO)cc1)C(=O)NCc1ccccc1,,,,,,IC50 (MT4 [9]): No activity
COc1ccc(CN[C@@H](C(=O)NC2c3ccccc3C[C@H]2O)[C@H](O)[C@H](Cc2ccccc2)NC(=O)[C@@H](NC(=O)CSc2nncn2C)C(C)(C)C)cc1 (stereo partly specified),1.6,700,260,190,5.8,
CCOc1ccc(CN[C@@H](C(=O)N[C@H]2c3ccccc3C[C@H]2O)[C@H](O)[C@H](Cc2ccccc2)NC(=O)[C@@H](NC(=O)OCc2ccccc2)C(C)(C)C)cc1,23.9,4300,< 1,256,,
CC(C)(C)OC(=O)N[C@@H](Cc1ccccc1)[C@@H](O)[C@@H](NCc1ccccc1)C(=O)NCc1ccccc1,0.8,400,< 1,,,IC50 (MT4 [9]): No activity
CC(C)(C)OC(=O)N[C@@H](Cc1ccccc1)[C@@H](O)[C@@H](NCc1ccc(OCCN2CCOCC2)cc1)C(=O)N[C@@H]1c2ccccc2C[C@H]1O,,,,,130,IC50 (MT4 [8]): No activity
